Legend:
Type in all cases: functional
Rattus norvegicus [1] = test: Ability to induce contralateral rotational behavior in unilateral 6-hydroxydopamine nigrostriatal-lesioned rats and percent of rats turning was determined at intraperitoneal dosage of 0.1 mg/kg
In short: (§1)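 Rats given unilateral 6-hydroxydopamine nigrostriatal lesions, then test compound ip. Contralateral rotation was scored as percent of rats turning and as turns in the first 15 min after turning began. Groups of 6–10 rats.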

Rattus norvegicus [2] = test: Ability to induce contralateral rotational behavior in unilateral 6-hydroxydopamine nigrostriatal-lesioned rats and no. of turns was determined after 15 minutes of start at intraperitoneal dosage of 1.0 mg/kg; in short: as §1
Rattus norvegicus [3] = test: Ability to lower the serum prolactin levels in comparison with that of pergolide expressed as percent inhibition change at ip dose of 0.05 mg/kg; conditions: route intraperitoneal
In short: (§2)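 Reserpinized male rats, test compound ip. Serum prolactin (ng/mL) was measured in control and treated groups, and the treated value was expressed as percent change from control. Means ± standard error for 10 rats, with significance versus control prolactin given as p.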

Rattus norvegicus [4] = test: Ability to lower the serum prolactin levels in comparison with that of pergolide was determined for the drug-treated rats at ip dose of 0.005 mg/kg; conditions: route intraperitoneal; in short: as §2
Rattus norvegicus [5] = test: Ability to lower the serum prolactin levels in comparison with that of pergolide was determined for the control rats at ip dose of 0.005 mg/kg; conditions: route intraperitoneal; in short: as §2
Rattus norvegicus [6] = test: Ability to lower the serum prolactin levels in comparison with that of pergolide expressed as percent inhibition change at ip dose of 0.005 mg/kg; conditions: route intraperitoneal; in short: as §2
Rattus norvegicus [7] = test: Ability to lower the serum prolactin levels in comparison with that of pergolide was determined for the drug-treated rats at ip dose of 0.05 mg/kg; conditions: route intraperitoneal; in short: as §2
Rattus norvegicus [8] = test: Ability to induce contralateral rotational behavior in unilateral 6-hydroxydopamine nigrostriatal-lesioned rats and percent of rats turning was determined at intraperitoneal dosage of 1.0 mg/kg; in short: as §1
Rattus norvegicus [9] = test: Ability to lower the serum prolactin levels in comparison with that of pergolide was determined for the control rats at ip dose of 0.05 mg/kg; conditions: route intraperitoneal; in short: as §2
Rattus norvegicus [10] = test: Ability to induce contralateral rotational behavior in unilateral 6-hydroxydopamine nigrostriatal-lesioned rats and no. of turns was determined after 15 minutes of start at intraperitoneal dosage of 0.1 mg/kg; in short: as §1
Rattus norvegicus [11] = test: Ability to lower the serum prolactin levels in comparison with that of pergolide was determined for the control rats at ip dose of 0.5 mg/kg; conditions: route intraperitoneal; in short: as §2
Rattus norvegicus [12] = test: Ability to lower the serum prolactin levels in comparison with that of pergolide was determined for the control rats at ip dose of 0.1 mg/kg; conditions: route intraperitoneal; in short: as §2
Rattus norvegicus [13] = test: Ability to lower the serum prolactin levels in comparison with that of pergolide expressed as percent inhibition change at ip dose of 0.5 mg/kg; conditions: route intraperitoneal; in short: as §2
Rattus norvegicus [14] = test: Ability to lower the serum prolactin levels in comparison with that of pergolide expressed as percent inhibition change at ip dose of 0.1 mg/kg; conditions: route intraperitoneal; in short: as §2
Rattus norvegicus [15] = test: Ability to lower the serum prolactin levels in comparison with that of pergolide was determined for the control rats at ip dose of 0.01 mg/kg; conditions: route intraperitoneal; in short: as §2
Rattus norvegicus [16] = test: Ability to lower the serum prolactin levels in comparison with that of pergolide expressed as percent inhibition change at ip dose of 0.01 mg/kg; conditions: route intraperitoneal; in short: as §2
Rattus norvegicus [17] = test: Ability to lower the serum prolactin levels in comparison with that of pergolide was determined for the drug-treated rats at ip dose of 0.5 mg/kg; conditions: route intraperitoneal; in short: as §2
Rattus norvegicus [18] = test: Ability to lower the serum prolactin levels in comparison with that of pergolide was determined for the drug-treated rats at ip dose of 0.01 mg/kg; conditions: route intraperitoneal; in short: as §2
Rattus norvegicus [19] = test: Ability to lower the serum prolactin levels in comparison with that of pergolide was determined for the drug-treated rats at ip dose of 0.1 mg/kg; conditions: route intraperitoneal; in short: as §2
Rattus norvegicus [20] = test: Ability to lower the serum prolactin levels in comparison with that of pergolide expressed as percent inhibition change at ip dose of 5.0 mg/kg; conditions: route intraperitoneal; in short: as §2
Rattus norvegicus [21] = test: Ability to lower the serum prolactin levels in comparison with that of pergolide was determined for the drug-treated rats at ip dose of 5.0 mg/kg; conditions: route intraperitoneal; in short: as §2

Row | SMILES | Of rats turning (Rattus norvegicus [1]) [%] | Turns (Rattus norvegicus [2]) | Change (Rattus norvegicus [3]) [%] | Prolactin treatment (Rattus norvegicus [4]) [ng/mL] | Prolactin control (Rattus norvegicus [5]) [ng/mL] | Change (Rattus norvegicus [6]) [%] | Prolactin treatment (Rattus norvegicus [7]) [ng/mL] | Of rats turning (Rattus norvegicus [8]) [%] | Prolactin control (Rattus norvegicus [9]) [ng/mL] | Turns (Rattus norvegicus [10]) | Change (Rattus norvegicus [13]) [%] | Rats turning (Rattus norvegicus [8]) [%] | Prolactin control (Rattus norvegicus [15]) [ng/mL] | Change (Rattus norvegicus [16]) [%] | Prolactin treatment (Rattus norvegicus [17]) [ng/mL] | Prolactin treatment (Rattus norvegicus [18]) [ng/mL] | other results
1 | CCCN1C[C@H](CSC)C[C@@H]2c3cccc4[nH]cc(c34)C[C@H]21 [PERGOLIDE] | 83 | 93 | -95 | 3.5 | 37.7 | -91 | 1.6 | 100 | 30.4 | 81 | – | – | – | – | – | – | –
2 | CCCN1CCO[C@@H]2Cc3n[nH]cc3C[C@H]21 | – | 52 | -41 | – | – | – | 27 | – | 45.5 | 35 | -92 | 100 | 58 | 7 | 3.6 | 62 | Prolactin control (Rattus norvegicus [11]): 46.8 ng/mL; Rats turning (Rattus norvegicus [1]): 60%; Prolactin control (Rattus norvegicus [12]): 46.8 ng/mL; Change (Rattus norvegicus [14]): -35%; Prolactin treatment (Rattus norvegicus [19]): 30.2 ng/mL
3 | CCCN1CCC[C@@H]2Cc3n[nH]cc3C[C@H]21 [QUINPIROLE] | 75 | – | -61 | – | – | – | 12.3 | 100 | – | – | -76 | – | – | – | 7.7 | – | Turns/1st (Rattus norvegicus [2]): 85; Change (Rattus norvegicus [20]): -91%; Prolactin treatment (Rattus norvegicus [21]): 2.7 ng/mL; Turns/1st (Rattus norvegicus [10]): 67
4 | CCCN1CCO[C@@H]2Cc3nc(N)ncc3C[C@H]21 | – | 33 | -70 | 41.2 | 40.6 | 1 | 13.8 | – | 45.4 | – | – | 80 | 52 | -31 | – | 33.7 | –
5 | CCCN1CCO[C@@H]2Cc3nc(N)sc3C[C@H]21 | – | 95 | -51 | – | – | – | 20.2 | – | 41.5 | – | – | 80 | 40.6 | -20 | – | 48.9 | –
